PMC7175782 (Bioconjugate chemistry, 2018)

Tested on: TAR RNA
Assay: Direct binding of ligands to TAR by ESI-MS under nondenaturing conditions
Design: species or system HIV-1
Settings: 1 μM TAR, 10 μM ligand (1:10), 150 mM ammonium acetate
Procedure, shortened: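 Nondenaturing ESI-MS of HIV-1 TAR RNA (1 μM) mixed with test compound (10 μM, 1:10 molar ratio) in 150 mM ammonium acetate. Species assigned from monoisotopic masses. Free and bound RNA were quantified from relative abundances, expressed as percentages and compared to assess binding.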

SMILES | binding stoichiometry of TAR complexes (ligand:TAR)
CC(NC(=O)C(N)CCCN)C(=O)Nc1ccc2c(c1)C(=O)c1ccc(NC(=O)C(C)NC(=O)C(N)CCCN)cc1C2=O.O=C(O)C(F)(F)F.O=C(O)C(F)(F)F.O=C(O)C(F)(F)F.O=C(O)C(F)(F)F [D-4g, N,N ′-(1,1′-(9,10-Dioxo-9,10-dihydroanthracene-2,6-diyl)-bis(azanediyl)bis(1-oxo-propane-2,1-diyl))bis(2,5-diaminopentanamide)-tetra-trifluoroacetate] | up to 3 equiv of ligand
C[C@H](NC(=O)C(N)CCCCN)C(=O)Nc1ccc2c(c1)C(=O)c1ccc(NC(=O)[C@H](C)NC(=O)C(N)CCCCN)cc1C2=O.O=C(O)C(F)(F)F.O=C(O)C(F)(F)F.O=C(O)C(F)(F)F.O=C(O)C(F)(F)F (stereo partly drawn) [D-4h, N,N′-(2S,2′S)-1,1′-(9,10-Dioxo-9,10-dihydro-anthracene-2,6-diyl)bis(azanediyl)-bis(1-oxopropane-2,1-diyl)bis(2,6-diaminohexanamide)-tetra-trifluoroacetate] | up to 4 equiv of ligand
